Laboratory results from ChEMBL document CHEMBL1938323, “Phenolic substances from Phagnalon rupestre protect against 2,4,6-trinitrochlorobenzene-induced contact hypersensitivity” (2011).
Active and inactive are the calls of the source. The calls are words filed in the database; no cut-off is given here.

Columns and labels:
Mus musculus [1] = assay: Antihypersensitivity activity against TNCB-induced atopic dermatitis in BALB/c mouse ear assessed as inhibition of ear thickness at 0.5 mg/ear applied topically three times per week 30 min TNCB post challenge measured on day 11 onwards; format: functional
In short: (§1)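 BALB/c mice sensitized with 10 μL 0.3% TNCB in acetone on both inner ears at day −7, then re-challenged at the same site three times per week over days 0–21. Ear thickness measured by digital micrometer. Edema is the difference between naive and inflamed ear thickness. Inhibition calculated relative to the control group.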

Mus musculus [2] = species: Mus musculus; assay: Antihypersensitivity activity against TNCB-induced contact hypersensitivity in BALB/c mouse ear assessed as decrease IL4 levels at 0.5 mg/ear measured after 24 to 72 hrs by ELISA; format: functional, organism-based
In short: (§2)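 Acute CHS: female BALB/c mice challenged with 1% TNCB (10 μL/ear). Topical treatment at 30 min, 24 h and 48 h: compounds 0.5 mg/ear, dexamethasone 0.025 mg/ear. Ears collected at 24 and 72 h and homogenized. Cytokines measured by ELISA in triplicate and expressed as pg/mL. n ≥4 animals; Dunnett's test versus control.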

RAW264.7 [3] = assay: Antiinflammatory activity in mouse RAW264.7 cells assessed as inhibition of LPS-induced MMP9 expression by Western blotting; format: functional, cell-based
In short: (§3)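 RAW 264.7 cells were plated at 2×10^5 cells/mL and switched to DMEM with 0.5% FBS when subconfluent. They were pretreated 1 h with compound (25, 50, 100 μM) or PBS vehicle, then given LPS 1 μg/mL. Cells were lysed after 24 h. MMP-9 was measured by Western blot, normalized to β-actin, with % inhibition versus control. Three experiments.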

RAW264.7 [4] = assay: Antiinflammatory activity in mouse RAW264.7 cells assessed as inhibition of LPS-induced MMP9 expression at 25 uM by Western blotting relative to control; format: functional; in short: as §3
Mus musculus [5] = species: Mus musculus; assay: Antihypersensitivity activity against TNCB-induced acute contact hypersensitivity in BALB/c mouse ear assessed as inhibition of neutrophil infiltration by measuring MPO activity at 0.5 mg/ear measured after 72 hrs relative to control; format: functional
In short: (§4)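 Female BALB/c mice were challenged on both ears with 10 μL 1% TNCB in acetone. Test compounds (0.5 mg/ear in EtOH–H2O 8:2) or dexamethasone (0.025 mg/ear in acetone) were applied topically at 30 min, 24 h and 48 h. Ear tissue was taken at 24 or 72 h and homogenized in phosphate buffer with 0.5% HTAB. MPO was read by TMB/H2O2, 3 min at 37 °C, A630. n ≥5 ear samples.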

Mus musculus [6] = species: Mus musculus; assay: Antihypersensitivity activity against TNCB-induced contact hypersensitivity in BALB/c mouse ear assessed as decrease IL1-beta levels at 0.5 mg/ear measured at 72 hrs by ELISA relative to control; format: functional; in short: as §2
RAW264.7 [7] = assay: Antiinflammatory activity in mouse RAW264.7 cells assessed as inhibition of LPS-induced MMP9 expression at 50 uM by Western blotting relative to control; format: functional; in short: as §3
Mus musculus [8] = species: Mus musculus; assay: Antihypersensitivity activity against TNCB-induced contact hypersensitivity in BALB/c mouse ear assessed as decrease IL2 levels at 0.5 mg/ear measured after 72 hrs by ELISA relative to 24 hrs; format: functional; in short: as §2
Mus musculus [9] = assay: Antihypersensitivity against TNCB-induced contact hypersensitivity in BALB/c mouse ear assessed as inhibition of edema at 0.5 mg/ear applied […] after 30 mins, 24 hrs and 48 hrs of TNCB challenge measured after 24 hrs relative to control; format: functional
In short: (§5)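 Female BALB/c mice (7–9 weeks) challenged on each ear with 10 μL 1% TNCB in acetone six days after sensitization. Compounds given at 0.5 mg/ear in EtOH–H2O 8:2 at 30 min, 24 h and 48 h. Ear thickness measured by micrometer at 24 and 72 h. Edema is inflamed minus naive thickness; inhibition versus control. Dunnett's test.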

RAW264.7 [10] = assay: Antiinflammatory activity in mouse RAW264.7 cells assessed as inhibition of LPS-induced MMP9 expression at 100 uM by Western blotting relative to control; format: functional; in short: as §3
Mus musculus [11] = species: Mus musculus; assay: Antihypersensitivity activity against TNCB-induced contact hypersensitivity in BALB/c mouse ear assessed as decrease IL1-beta levels at 0.5 mg/ear measured at 24 hrs by ELISA relative to control; format: functional; in short: as §2
Mus musculus [12] = assay: Antihypersensitivity against TNCB-induced contact hypersensitivity in BALB/c mouse ear assessed as inhibition of edema at 0.5 mg/ear applied tropically after 30 mins, 24 hrs and 48 hrs of TNCB challenge measured after 72 hrs relative to control; format: functional; in short: as §5
Mus musculus [13] = species: Mus musculus; assay: Antihypersensitivity activity against TNCB-induced contact hypersensitivity in BALB/c mouse ear assessed as inhibition of MMP9 production at 0.5 mg/ear measured at 24 hrs by Western blot analysis relative to control; format: functional
Mus musculus [14] = species: Mus musculus; assay: Antihypersensitivity activity against TNCB-induced acute contact hypersensitivity in BALB/c mouse ear assessed as inhibition of neutrophil infiltration by measuring MPO activity at 0.5 mg/ear measured after 24 hrs relative to control; format: functional; in short: as §4
Mus musculus [15] = species: Mus musculus; assay: Antihypersensitivity activity against TNCB-induced acute contact hypersensitivity in BALB/c mouse ear assessed as inhibition of neutrophil infiltration by measuring MPO activity at 0.5 mg/ear measured after 22 days of repeated application of TNCB relative to control; format: functional
In short: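 Repeated-challenge protocol in BALB/c mice: sensitized with 10 μL 0.3% TNCB in acetone on both inner ears at day −7, then 0.3% TNCB three times weekly over days 0–21. Ears were excised on day 22 and homogenized in 0.5% HTAB phosphate buffer. MPO was read by TMB/H2O2, 3 min at 37 °C, A630. n ≥5 ear samples.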

Mus musculus [16] = species: Mus musculus; assay: Antihypersensitivity activity against TNCB-induced contact hypersensitivity in BALB/c mouse ear assessed as decrease TNFalpha levels at 0.5 mg/ear measured at 24 hrs by ELISA relative to control; format: functional; in short: as §2
Mus musculus [17] = species: Mus musculus; assay: Antihypersensitivity activity against TNCB-induced contact hypersensitivity in BALB/c mouse ear assessed as decreased COX2 expression at 0.5 mg/ear after at 72 hrs by Western blotting relative to control; format: functional
Mus musculus [18] = species: Mus musculus; assay: Antihypersensitivity activity against TNCB-induced contact hypersensitivity in BALB/c mouse ear assessed as decreased COX2 expression at 0.5 mg/ear after at 24 hrs by Western blotting relative to control; format: functional
Mus musculus [19] = assay: Antihypersensitivity activity against TNCB-induced atopic dermatitis in BALB/c mouse ear assessed as inhibition of ear thickness at 0.5 mg/ear applied topically three times per week 30 min TNCB post challenge measured on day 7 onwards; format: functional; in short: as §1
[20] = Inhibition of NF-kappaB activation
Mus musculus [21] = species: Mus musculus; assay: Antihypersensitivity activity against TNCB-induced contact hypersensitivity in BALB/c mouse ear assessed as decrease cytokines levels at 0.025 mg/ear measured at 24 hrs by ELISA relative to control; format: functional; in short: as §2
Mus musculus [22] = species: Mus musculus; assay: Antihypersensitivity activity against TNCB-induced contact hypersensitivity in BALB/c mouse ear assessed as decreased COX2 expression at 0.025 mg/ear after at 24 hrs by Western blotting relative to control; format: functional
Mus musculus [23] = species: Mus musculus; assay: Antihypersensitivity activity against TNCB-induced contact hypersensitivity in BALB/c mouse ear assessed as inhibition of MMP9 production at 0.025 mg/ear measured at 72 hrs by Western blot analysis relative to control; format: functional
Mus musculus [24] = species: Mus musculus; assay: Antihypersensitivity activity against TNCB-induced acute contact hypersensitivity in BALB/c mouse ear assessed as inhibition of neutrophil infiltration by measuring MPO activity at 0.025 mg/ear measured after 22 days of repeated application of TNCB relative to control; format: functional
In short: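 Female BALB/c mice were sensitized with 10 μL 0.3% TNCB in acetone on both inner ear surfaces, then painted with 0.3% TNCB three times weekly through days 0–21. On day 22 ears were homogenized in 50 mM PBS with 0.5% HTAB. Supernatant was read with H2O2 and tetramethylbenzidine, 3 min at 37 °C, acid-stopped, A630. Reported as mean ± SEM of ≥5 ear samples.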

Mus musculus [25] = species: Mus musculus; assay: Antihypersensitivity activity against TNCB-induced contact hypersensitivity in BALB/c mouse ear assessed as inhibition of MMP9 production at 0.025 mg/ear measured at 24 hrs by ELISA relative to control
Mus musculus [26] = assay: Antihypersensitivity activity against TNCB-induced atopic dermatitis in BALB/c mouse ear assessed as inhibition of ear thickness at 0.025 mg/ear applied topically three times per week 30 min TNCB post challenge measured up to 25 days; format: functional, organism-based; details: in the assay text read “up to 21 days” for “up to 25 days”; in short: as §1
Mus musculus [27] = species: Mus musculus; assay: Antihypersensitivity activity against TNCB-induced contact hypersensitivity in BALB/c mouse ear assessed as decreased COX2 expression at 0.025 mg/ear after at 72 hrs by Western blotting relative to control; format: functional
Mus musculus [28] = assay: Antihypersensitivity against TNCB-induced contact hypersensitivity in BALB/c mouse ear assessed as inhibition of edema at 0.025 mg/ear applied […] after 30 mins, 24 hrs and 48 hrs of TNCB challenge measured after 72 hrs relative to control; format: functional
In short: (§6)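 Female BALB/c mice, 7–9 weeks old, were challenged with 10 μL 1% TNCB in acetone per ear. Dexamethasone (20 μL, in acetone) was applied topically to both ears at 30 min, 24 h and 48 h after challenge. Thickness was taken by digital micrometer at 24 h or 72 h; edema is inflamed minus naive ear, with inhibition relative to control. Reported as mean ± SEM, ≥6 animals, Dunnett's test.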

Mus musculus [29] = assay: Antihypersensitivity against TNCB-induced contact hypersensitivity in BALB/c mouse ear assessed as inhibition of edema at 0.025 mg/ear applied […] after 30 mins, 24 hrs and 48 hrs of TNCB challenge measured after 24 hrs relative to control; format: functional; in short: as §6
Mus musculus [30] = species: Mus musculus; assay: Antihypersensitivity activity against TNCB-induced acute contact hypersensitivity in BALB/c mouse ear assessed as inhibition of neutrophil infiltration by measuring MPO activity at 0.025 mg/ear measured after 24 to 72 hrs relative to control; format: functional; in short: as §4

SMILES | inhibition (Mus musculus [2]) | inhibition (RAW264.7 [3]) | inhibition at 25 µM (RAW264.7 [4]) [%] | inhibition (INH) (Mus musculus [6]) [%] | inhibition at 50 µM (RAW264.7 [7]) [%] | fold change (FC) (Mus musculus [8]) | inhibition (INH) (Mus musculus [9]) [%] | inhibition at 100 µM (RAW264.7 [10]) [%] | inhibition (INH) (Mus musculus [11]) [%] | inhibition (INH) (Mus musculus [13]) [%] | inhibition (INH) (Mus musculus [16]) [%] | inhibition (INH) (Mus musculus [17]) [%] | inhibition (INH) (Mus musculus [18]) [%] | also measured
CC(C)=CCc1cc(O)ccc1O[C@@H]1O[C@H](CO)[C@@H](O)[C@H](O)[C@H]1O | inactive | Dose-dependent effect | 10 | 60 | 72 | 2 | 53 | 86 | >50 | – | – | – | – | inhibition (INH) (Mus musculus [1]): 30%; inhibition (INH) (Mus musculus [5]): 43%; inhibition (INH) (Mus musculus [12]): 50%
O=C(/C=C/c1ccc(O)c(O)c1)O[C@@H]1C[C@](O)(C(=O)O)C[C@@H](OC(=O)/C=C/c2ccc(O)c(O)c2)[C@H]1O (relative stereo) | inactive | Dose-dependent effect | 20 | – | 42 | 2 | 50 | 97 | >50 | 66 | 53 | 20 | 44 | inhibition (INH) (Mus musculus [14]): 20%; inhibition (INH) (Mus musculus [15]): 44%; inhibition (INH) (Mus musculus [19]): > 40%; inhibition [20]: Active
O=C(O[C@@H]1Cc2c(O)cc(O)cc2O[C@@H]1c1cc(O)c(O)c(O)c1)c1cc(O)c(O)c(O)c1 [EPIGALOCATECHIN GALLATE] | – | – | 70 | – | 75 | – | – | 90 | – | – | – | – | – | –
C[C@@H]1C[C@H]2[C@@H]3CCC4=CC(=O)C=C[C@]4(C)[C@@]3(F)[C@@H](O)C[C@]2(C)[C@@]1(O)C(=O)CO [DEXAMETHASONE] | – | – | – | – | – | – | – | – | – | – | – | – | – | inhibition (INH) (Mus musculus [21]): 50%; inhibition (INH) (Mus musculus [22]): 48%; inhibition (INH) (Mus musculus [23]): 69%; inhibition (INH) (Mus musculus [24]): 78%; inhibition (INH) (Mus musculus [25]): 81%; inhibition (Mus musculus [26]): Active; inhibition (INH) (Mus musculus [27]): 43%; inhibition (INH) (Mus musculus [28]): 83%; inhibition (INH) (Mus musculus [29]): 78%; inhibition (INH) (Mus musculus [30]): 65%
COC(=O)[C@]1(O)C[C@@H](OC(=O)/C=C/c2ccc(O)c(O)c2)[C@@H](O)[C@H](OC(=O)/C=C/c2ccc(O)c(O)c2)C1 | inactive | Dose-dependent effect | 26 | 60 | 85 | 2 | 45 | 90 | >50 | 41 | 39 | 29 | 49 | –
